Where two headings read alike, the source gives them in different places.
How the values were obtained:
[1] = Metabolite profiling in pooled fecal homogenate; assay type: in vivo, human; conditions: subjects on hemodialysis
[2] = tested on: other receptors, ion channels, or transporters; conditions: other than kappa-opioid receptor; cited from earlier work
[3] = tested on: CYP1A2, CYP2C19, CYP2C8, CYP2C9, CYP2D6, or CYP3A; conditions: human hepatic microsomes or in vitro hepatocytes; cited from earlier work
[4] = Mass balance: recovery of radioactive dose in urine, feces and dialysate; assay type: in vivo, human; conditions: subjects on hemodialysis; sum of all dialysis treatments (3 times per week, 4 h); total radioactivity (LSC); mean, n = 6
[5] = assay type: in vivo, human; conditions: for total radioactivity in whole blood lower than that in plasma: based on mean Cmax and AUCinf; for time to maximum concentration (post-dose): single IV bolus
Method in brief: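 Six healthy and six HD adult males received one 1 mL IV bolus of [14C]-labelled test compound in 0.9% NaCl: 100 μCi, about 200 μg, 1.7–3.0 μg/kg. HD subjects were dosed via the dialysis port after the last weekly dialysis. Plasma aliquots were counted by LSC; whole blood was combusted in an oxidizer before LSC. Results were converted to ng-eq. Noncompartmental analysis used actual sample times and dose: Cmax, tmax, AUClast, AUCinf, t1/2, CL, Vz.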

[6] = cited from earlier work
[7] = Safety: adverse events in the phase 1 study; assay type: in vivo, human

For `CC(C)C[C@@H](NC(=O)[C@@H](Cc1ccccc1)NC(=O)[C@H](N)Cc1ccccc1)C(=O)N[C@H](CCCCN)C(=O)N1CCC(N)(C(=O)O)CC1` [Difelikefalin, 4-amino-1-[(2R)-6-amino-2-[[(2R)-2-[[(2R)-2-[[(2R)-2-amino-3-phenylpropanoyl]amino]-3-phenylpropanoyl]amino]-4-methylpentanoyl]amino]hexanoyl]piperidine-4-carboxylic acid], the “share of total radioactivity excreted in feces recovered as unchanged difelikefalin” value [1] is given as 84.8%, the “activity at other receptors, ion channels, or transporters” value [2] is given as “no activity at other receptors, ion channels, or transporters” and the “metabolism by cytochrome P450 (CYP) enzymes” value [3] is given as “not metabolized”. For the same molecule, the “Percent of dose recovered in dialysate” value [4] was 19.5%, the “total radioactivity in whole blood lower than that in plasma” value ([5]; healthy subjects) was roughly 45% and the “time to maximum concentration (post-dose)” value ([5]; healthy subjects, plasma total radioactivity) was 5 min. The “mean AUC, subjects on HD versus healthy subjects” value ([5]; plasma total radioactivity, ratio of mean AUC, HD higher) was “approximately 11 fold”, the “total radioactivity in whole blood lower than that in plasma” value ([5]; subjects on hemodialysis) was “approximately 38%” and the “time to maximum concentration (post-dose)” value ([5]; subjects on hemodialysis, plasma total radioactivity) was 5 min. For the same molecule, the “abuse potential, physical dependence, respiratory depression” value [6] was “no abuse potential, no physical dependence, and no respiratory depression effects”, the “TEAEs considered by the investigator unrelated to study treatment” value ([7]; all 12 participants) was 17 of 24 and the “subjects reporting treatment-emergent AEs (TEAEs)” value ([7]; healthy subjects, of n = 6) was “three of the six”.

Reference: paper PMC10450003 (Clinical Pharmacokinetics, 2023)
